Results published in ChEMBL document CHEMBL1154185 (J Med Chem, 2009).

Columns and labels:
[1] = Growth inhibition of proapoptotic stimuli-resistant human OE21 cells after 72 hrs by MTT assay; assay type: functional, cell-based
[2] = Growth inhibition of proapoptotic stimuli-resistant human U373 cells after 72 hrs by MTT assay; assay type: functional, cell-based, U-373MG ATCC
Summary of the method: (§1)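 MTT assay. Cells were plated at 10,000–40,000 cells/mL and left 24 h to attach, then exposed to compound for 72 h (untreated controls). Formazan was read at 570 nm (reference 630 nm). Tested up to 10 μM (first panel) or up to 100 μM (second panel). Sextuplicate. U373 grown in MEM + 5% FBS; Hs683, SK-MEL-28 and B16F10 in RPMI + 10% FBS.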

[3] = Growth inhibition of human WS1 cells after 72 hrs by MTT assay; assay type: cell-based; settings: WS1, 72 h
Summary of the method: (§2)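 Cells plated 24 h in 96-well plates (10,000-40,000 cells/mL by cell type) in MEM (5% or 10% heat-inactivated FBS; with 100 μM non-essential amino acids for WI-38 and NHDF) or RPMI 10% FBS (A549), then exposed 72 h to compound up to 100 μM; MTT reduction read at 570 nm (reference 630 nm); sextuplicate.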

[4] = test system: B16-F10; assay: Growth inhibition of proapoptotic stimuli-sensitive mouse B16F10 cells after 72 hrs by MTT assay; assay type: functional, cell-based; summary of the method: as §1
[5] = Growth inhibition of human WI38 cells after 72 hrs by MTT assay; assay type: cell-based; settings: WI-38, 72 h; summary of the method: as §2
[6] = test system: A549; assay: Growth inhibition of proapoptotic stimuli-resistant human A549 cells after 72 hrs by MTT assay; assay type: functional, cell-based; summary of the method: as §2
[7] = test system: SK-MEL-28; assay: Growth inhibition of proapoptotic stimuli-resistant human SK-MEL-28 cells after 72 hrs by MTT assay; assay type: functional, cell-based; summary of the method: as §1
[8] = test system: NHDF; assay: Growth inhibition of human NHDF after 72 hrs by MTT assay; assay type: cell-based; summary of the method: as §2
[9] = Growth inhibition of proapoptotic stimuli-sensitive human Hs683 cells after 72 hrs by MTT assay; assay type: functional, cell-based, Hs 683; summary of the method: as §1

Row | IC50 ([4]; Mus musculus, B16-F10, 72 h) | IC50 ([7]; Homo sapiens, SK-MEL-28, 72 h) | IC50 ([4]; b16-f10) | IC50 ([6]; a549) | IC50 ([7]; sk-mel-28) | SMILES | IC50 ([1]; Homo sapiens, OE21, 72 h) | IC50 ([2]; Homo sapiens, U373 MG, 72 h) | IC50 [3] | IC50 [5] | IC50 ([6]; Homo sapiens, A549, 72 h) | IC50 [8] | IC50 ([9]; Homo sapiens, Hs 683, 72 h) | IC50 ([1]; oe21) | IC50 ([2]; u-373mg atcc) | IC50 ([9]; hs 683)
1 | > 10 µM | > 10 µM | – | – | – | O=C1c2cc3c(cc2[C@@H]2[C@H](O)[C@@H](O)C[C@H]4CCN1[C@H]42)OCO3 | > 10 µM | > 10 µM | – | – | > 10 µM | – | > 10 µM | – | – | –
2 | > 10 µM | > 10 µM | – | – | – | CC(=O)O[C@H]1[C@H]2c3cc4c(cc3CN3CCC(=C[C@@H]1O)[C@H]23)OCO4 | > 10 µM | > 10 µM | – | – | > 10 µM | – | > 10 µM | – | – | –
3 | 6.9 µM | > 10 µM | – | – | – | O[C@H]1[C@H]2c3cc4c(cc3CN3CCC(=C[C@@H]1Cl)[C@H]23)OCO4 | 9.6 µM | 2.3 µM | > 100 µM | 46 µM | 3.8 µM | 72.1 µM | 3.1 µM | – | – | –
4 | – | – | > 10 µM | > 10 µM | > 10 µM | C[N+]12CCC3=C[C@H](O)[C@@H](O)[C@@H](c4cc5c(cc4C1)OCO5)[C@@H]32 (some centres not stated) | – | – | – | – | – | – | – | > 10 µM | > 10 µM | > 10 µM
5 | > 10 µM | > 10 µM | – | – | – | O[C@@H]1CC=C2CCN3Cc4cc5c(cc4[C@H]1[C@@H]23)OCO5 [CARANINE] | > 10 µM | > 10 µM | – | – | > 10 µM | – | > 10 µM | – | – | –
6 | 7.5 µM | > 10 µM | – | – | – | COc1cc2c(cc1O)[C@@H]1[C@H](O)[C@@H](O)C=C3CCN(C2)[C@H]31 [PSEUDOLYCORINE] | – | – | 79.1 µM | 44 µM | – | 66.9 µM | 7.9 µM | – | – | –
7 | > 10 µM | > 10 µM | – | – | – | O=C1C=C2CCN3Cc4cc5c(cc4[C@H]([C@@H]1O)[C@@H]23)OCO5 | > 10 µM | > 10 µM | – | – | – | – | > 10 µM | – | – | –
8 | > 10 µM | > 10 µM | – | – | – | CC(=O)O[C@H]1[C@H]2c3cc4c(cc3CN3CCC(=C[C@@H]1OC(C)=O)[C@H]23)OCO4 | > 10 µM | > 10 µM | – | – | > 10 µM | – | > 10 µM | – | – | –
9 | > 10 µM | > 10 µM | – | – | – | [O-]c1cc2c3c(c1)c1cc4c(cc1c[n+]3CC2)OCO4 [UNGEREMINE] | > 10 µM | 8.3 µM | – | – | > 10 µM | – | > 10 µM | – | – | –
10 | > 10 µM | > 10 µM | – | – | – | CC(=O)O[C@H]1[C@H]2c3cc4c(cc3CN3CC[C@H](C[C@@H]1OC(C)=O)[C@H]23)OCO4 | > 10 µM | > 10 µM | – | – | > 10 µM | – | > 10 µM | – | – | –
11 | > 10 µM | > 10 µM | – | – | – | CC(=O)O[C@H]1[C@H]2c3cc4c(cc3CN3CC[C@@H](C[C@@H]1OC(C)=O)[C@H]23)OCO4 | > 10 µM | > 10 µM | – | – | > 10 µM | – | > 10 µM | – | – | –

Row | SMILES | IC50 ([4]; Mus musculus, B16-F10, 72 h) | IC50 ([7]; Homo sapiens, SK-MEL-28, 72 h) | IC50 ([4]; b16-f10) | IC50 ([6]; a549) | IC50 ([7]; sk-mel-28) | IC50 ([1]; Homo sapiens, OE21, 72 h) | IC50 ([2]; Homo sapiens, U373 MG, 72 h) | IC50 [3] | IC50 [5] | IC50 ([6]; Homo sapiens, A549, 72 h) | IC50 [8] | IC50 ([9]; Homo sapiens, Hs 683, 72 h) | IC50 ([1]; oe21) | IC50 ([2]; u-373mg atcc) | IC50 ([9]; hs 683)
12 | CC(=O)O[C@H]1C=C2CCN3Cc4cc5c(cc4[C@H]([C@@H]1O)[C@@H]23)OCO5 | > 10 µM | > 10 µM | – | – | – | > 10 µM | > 10 µM | > 100 µM | 88.5 µM | > 10 µM | > 100 µM | > 10 µM | – | – | –
13 | C1=C2CCN3Cc4cc5c(cc4[C@H]([C@@H]4O[C@H]14)[C@@H]23)OCO5 | 4.6 µM | 9.5 µM | – | – | – | 8.5 µM | 2.4 µM | 36.8 µM | 28.6 µM | 3.4 µM | 9.3 µM | 3.3 µM | – | – | –
14 | C1=C2CCN3Cc4cc5c(cc4[C@H](CC1)[C@@H]23)OCO5 [LYCORENE] | > 10 µM | > 10 µM | – | – | – | > 10 µM | > 10 µM | – | – | > 10 µM | – | > 10 µM | – | – | –
15 | O[C@H]1[C@H]2c3cc4c(cc3CN3CC[C@@H](C[C@@H]1O)[C@H]23)OCO4 | > 10 µM | > 10 µM | – | – | – | > 10 µM | > 10 µM | – | – | > 10 µM | – | > 10 µM | – | – | –
16 | O[C@H]1[C@H]2c3cc4c(cc3CN3CC[C@H](C[C@@H]1O)[C@H]23)OCO4 | > 10 µM | > 10 µM | – | – | – | > 10 µM | > 10 µM | – | – | > 10 µM | – | > 10 µM | – | – | –
17 | COC1=C[C@@H]2CCN3Cc4cc5c(cc4[C@@H]([C@H]23)[C@@H]1O)OCO5 [AMARBELLISINE] | 6.7 µM | 8.3 µM | – | – | – | – | – | 97.6 µM | > 100 µM | 7.2 µM | > 100 µM | 8.3 µM | – | – | –
18 | O[C@H]1[C@H]2c3cc4c(cc3CN3CCC(=C[C@H]1O)[C@H]23)OCO4 | > 10 µM | > 10 µM | – | – | – | > 10 µM | > 10 µM | – | – | > 10 µM | – | > 10 µM | – | – | –
19 | COc1cc2c(cc1O)CN1CCC3=CC[C@@H](O)[C@@H]2[C@@H]31 [NORPLUVINE] | > 10 µM | > 10 µM | – | – | – | > 10 µM | > 10 µM | – | – | > 10 µM | – | > 10 µM | – | – | –
20 | c1cc2c3c(c1)-c1cc4c(cc1CN3CC2)OCO4 [ANHYDROLYCORINE] | > 10 µM | > 10 µM | – | – | – | 8.8 µM | 5.1 µM | 23.7 µM | 30.1 µM | 4.5 µM | 26.6 µM | 7.1 µM | – | – | –
